As a reminder, the IC50 is the concentration that gives 50% inhibition.

The source of these data is PMC3988618 (Messenger (Los Angeles, Calif. : Print), 2012).

In one assay the target is type 1 InsP3R (InsP3R1) (Mus musculus, UniProt P11881). As to the kind of experiment: Inhibition of Ins. It counts as cell-based. The following applies: for IC50: read-out: Ins P3R antagonism IC50 (inhibition of Ins(1,4,5)P3-induced Ca2+ release), permeabilized L15 fibroblasts overexpressing InsP3R1, Ca2+ release induced by 250 nM Ins(1,4,5)P3. The method, boiled down:
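Mouse InsP3R1-overexpressing L15 fibroblasts, confluent (days 6–8), saponin-permeabilized (40 μg ml−1, 10 min); stores loaded 45 min with 150 nM free 45Ca2+, ATP, NaN3, pH 6.8; 30 °C. Efflux with 1 mM EGTA plus 10 μM thapsigargin, sampled every 2 min; Ins(1,4,5)P3 given 2 min, compound 6 min around it. Release taken as fractional loss over basal leak; Hill fits; 3–4 experiments in duplicate.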

For assay [1], the system named is InsP3R. Particulars: bovine adrenal cortex microsomes; ref Poitras, 1993; cited from earlier work.
Assay [2] has as its target InsP3R. The following applies: ref Vandeput, 2007; cited from earlier work.
Assay [3] deals with T1, human type I Ins(1,4,5)P3 5-phosphatase (Homo sapiens, UniProt Q14642).
T1 sequence (Q14642 1-412): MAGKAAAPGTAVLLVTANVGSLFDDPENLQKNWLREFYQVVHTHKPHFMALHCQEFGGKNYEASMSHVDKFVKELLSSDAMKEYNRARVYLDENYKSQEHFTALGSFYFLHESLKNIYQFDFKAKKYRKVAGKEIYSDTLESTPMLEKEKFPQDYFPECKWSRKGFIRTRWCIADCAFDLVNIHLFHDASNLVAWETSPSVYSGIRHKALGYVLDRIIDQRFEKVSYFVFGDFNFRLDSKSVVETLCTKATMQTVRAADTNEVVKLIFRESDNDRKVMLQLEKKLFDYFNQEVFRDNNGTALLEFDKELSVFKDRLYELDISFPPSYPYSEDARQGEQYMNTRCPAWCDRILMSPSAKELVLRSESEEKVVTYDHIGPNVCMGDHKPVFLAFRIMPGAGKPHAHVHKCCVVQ
Nature of the assay: Ins. Type of assay: biochemical. Particulars: ratio of IC50 values. The method, boiled down: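 Recombinant human type I Ins(1,4,5)P3 5-phosphatase; inhibition by test compound read by malachite green phosphate detection with 1.0 μmol Ins(1,4,5)P3 substrate.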

Chain of type 1 InsP3R (InsP3R1) (P11881 whole entry): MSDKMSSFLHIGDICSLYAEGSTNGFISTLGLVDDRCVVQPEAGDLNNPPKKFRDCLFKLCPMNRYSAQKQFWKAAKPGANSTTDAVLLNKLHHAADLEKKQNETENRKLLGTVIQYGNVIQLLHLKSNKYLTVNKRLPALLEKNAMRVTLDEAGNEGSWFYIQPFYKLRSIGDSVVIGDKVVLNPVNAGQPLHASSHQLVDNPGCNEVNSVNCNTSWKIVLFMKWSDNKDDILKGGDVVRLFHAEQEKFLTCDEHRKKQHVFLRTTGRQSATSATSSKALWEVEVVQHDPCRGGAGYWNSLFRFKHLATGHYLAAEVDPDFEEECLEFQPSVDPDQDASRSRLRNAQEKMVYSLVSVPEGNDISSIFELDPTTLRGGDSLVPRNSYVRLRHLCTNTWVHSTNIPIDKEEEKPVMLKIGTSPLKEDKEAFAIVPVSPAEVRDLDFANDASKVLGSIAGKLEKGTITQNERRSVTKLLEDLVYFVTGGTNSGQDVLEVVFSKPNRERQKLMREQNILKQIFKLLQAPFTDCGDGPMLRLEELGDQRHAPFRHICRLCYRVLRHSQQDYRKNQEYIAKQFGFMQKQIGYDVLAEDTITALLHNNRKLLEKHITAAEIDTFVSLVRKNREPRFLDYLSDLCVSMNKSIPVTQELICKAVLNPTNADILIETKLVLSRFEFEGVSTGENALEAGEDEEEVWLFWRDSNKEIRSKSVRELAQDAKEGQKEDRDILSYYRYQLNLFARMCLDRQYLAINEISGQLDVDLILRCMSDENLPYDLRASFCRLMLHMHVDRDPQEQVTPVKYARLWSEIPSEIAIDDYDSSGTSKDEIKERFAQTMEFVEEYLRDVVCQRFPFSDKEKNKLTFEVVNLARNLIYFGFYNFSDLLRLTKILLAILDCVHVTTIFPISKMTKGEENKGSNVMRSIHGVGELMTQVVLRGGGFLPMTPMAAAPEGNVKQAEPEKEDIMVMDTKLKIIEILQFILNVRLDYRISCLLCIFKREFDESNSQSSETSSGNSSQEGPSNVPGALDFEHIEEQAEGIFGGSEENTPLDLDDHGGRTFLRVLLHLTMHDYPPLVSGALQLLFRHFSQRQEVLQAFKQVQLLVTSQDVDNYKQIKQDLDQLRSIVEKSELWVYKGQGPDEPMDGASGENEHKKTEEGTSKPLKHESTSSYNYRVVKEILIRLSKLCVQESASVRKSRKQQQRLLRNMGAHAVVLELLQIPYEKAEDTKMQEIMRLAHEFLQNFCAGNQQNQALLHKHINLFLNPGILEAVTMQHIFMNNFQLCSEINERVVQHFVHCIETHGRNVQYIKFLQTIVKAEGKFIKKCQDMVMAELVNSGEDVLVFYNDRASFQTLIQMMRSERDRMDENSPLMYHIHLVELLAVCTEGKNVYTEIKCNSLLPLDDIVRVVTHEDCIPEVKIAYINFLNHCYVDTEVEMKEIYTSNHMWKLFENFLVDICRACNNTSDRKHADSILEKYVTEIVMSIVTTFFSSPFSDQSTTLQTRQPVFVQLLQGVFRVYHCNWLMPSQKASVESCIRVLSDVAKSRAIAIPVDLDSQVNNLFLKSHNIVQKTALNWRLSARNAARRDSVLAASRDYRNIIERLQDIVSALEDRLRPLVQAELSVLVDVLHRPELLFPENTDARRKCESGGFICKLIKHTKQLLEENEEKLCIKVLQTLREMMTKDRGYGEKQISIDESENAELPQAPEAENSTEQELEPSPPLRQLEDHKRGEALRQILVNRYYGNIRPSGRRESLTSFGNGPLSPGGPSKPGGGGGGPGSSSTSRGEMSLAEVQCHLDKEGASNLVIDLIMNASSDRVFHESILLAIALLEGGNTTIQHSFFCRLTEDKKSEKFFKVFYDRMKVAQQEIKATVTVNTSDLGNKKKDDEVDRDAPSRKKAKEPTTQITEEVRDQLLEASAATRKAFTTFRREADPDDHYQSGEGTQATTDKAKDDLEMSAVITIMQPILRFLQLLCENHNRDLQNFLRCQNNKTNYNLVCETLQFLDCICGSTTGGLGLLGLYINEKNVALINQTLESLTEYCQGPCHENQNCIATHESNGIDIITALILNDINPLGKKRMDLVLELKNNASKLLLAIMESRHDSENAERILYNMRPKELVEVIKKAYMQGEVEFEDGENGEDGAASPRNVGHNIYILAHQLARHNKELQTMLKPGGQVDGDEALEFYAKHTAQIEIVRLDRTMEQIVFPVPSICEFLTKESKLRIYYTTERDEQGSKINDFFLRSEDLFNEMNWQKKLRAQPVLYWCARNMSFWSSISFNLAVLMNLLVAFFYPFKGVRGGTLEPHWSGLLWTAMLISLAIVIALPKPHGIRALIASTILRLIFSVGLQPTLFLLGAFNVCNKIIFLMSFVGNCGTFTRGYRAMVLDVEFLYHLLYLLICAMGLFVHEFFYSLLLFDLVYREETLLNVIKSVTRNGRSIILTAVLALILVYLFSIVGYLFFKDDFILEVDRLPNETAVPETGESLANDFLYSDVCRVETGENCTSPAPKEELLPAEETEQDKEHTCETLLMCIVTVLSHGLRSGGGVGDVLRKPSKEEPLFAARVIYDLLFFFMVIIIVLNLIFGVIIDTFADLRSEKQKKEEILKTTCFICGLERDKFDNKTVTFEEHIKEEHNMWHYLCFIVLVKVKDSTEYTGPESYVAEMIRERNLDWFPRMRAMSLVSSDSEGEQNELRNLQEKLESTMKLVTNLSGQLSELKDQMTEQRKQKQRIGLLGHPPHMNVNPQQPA

Take `O=P(O)(O)O[C@@H]1[C@H](O)[C@H](O)[C@@H](OP(=O)(O)O)[C@H](OP(=O)(O)O)[C@H]1O` [Compound 1, Myo-inositol 1,4,5-trisphosphate, reference compound]: the Kd at type 1 InsP3R (InsP3R1) (read-out: apparent Kd for Ins(1,4,5)P3 at the receptor, absence of (8), Lineweaver-Burk plot of Ca2+ release) turned out to be 400 nM.

As to `O=P(O)(O)Oc1ccc(OP(=O)(O)O)c(OP(=O)(O)O)c1` [Compound 2, Benzene 1,2,4-trisphosphate], in the assay with InsP3R [1], the “Blocking of [3H]Ins(1,4,5)P3 binding, fold weaker than Ins(1,4,5)P3” value is ~10,000 fold.

For `O=P(O)(O)Oc1cc(OP(=O)(O)O)cc(-c2c(OP(=O)(O)O)cc(OP(=O)(O)O)cc2OP(=O)(O)O)c1` [Compound 4, biphenyl 2,3′,4,5′,6-pentakisphosphate, reference compound], the IC50 on type 1 InsP3R (InsP3R1) is 417 nM. For the same molecule, on InsP3R [2], the “IC50 as Ins(1,4,5)P3 receptor antagonist” value is given as “low micromolar range”.

Regarding `O=P(O)(O)Oc1cc(OP(=O)(O)O)c(-c2cc(OP(=O)(O)O)c(OP(=O)(O)O)cc2OP(=O)(O)O)cc1OP(=O)(O)O` [Compound 8, 2,2′,4,4′,5,5′-Biphenylhexakisphosphate], the “Mode of inhibition at the InsP3R” value on type 1 InsP3R (InsP3R1) (200 nM compound at various Ins(1,4,5)P3 concentrations, Lineweaver-Burk plot) is “competitive inhibitor”. The “Effect on Ins(1,4,5)P3-induced Ca2+ release” value on type 1 InsP3R (InsP3R1) (200 nM compound, low (0.1 μM) Ins(1,4,5)P3, not at high (3 μM) Ins(1,4,5)P3) is on record as “strongly inhibited”. Also, the IC50 on type 1 InsP3R (InsP3R1) was determined as 187 nM. Also, in assay [3], the “5-phosphatase inhibition, fold more potent than (10)” value is recorded as no less than 20 fold and the “5-phosphatase inhibition, times better than (4)” value was roughly 4 times.

In the case of `O=P(O)(O)Oc1cc(OP(=O)(O)O)c(OP(=O)(O)O)cc1OCCOc1cc(OP(=O)(O)O)c(OP(=O)(O)O)cc1OP(=O)(O)O` [Compound 9], at type 1 InsP3R (InsP3R1), the IC50 came out at 380 nM. For the same molecule, the “5-phosphatase inhibition, fold weaker than (8)” value in assay [3] stood at 7 fold.

With `O=P(O)(O)Oc1ccc(OCCOc2ccc(OP(=O)(O)O)c(OP(=O)(O)O)c2)cc1OP(=O)(O)O` [Compound 10], the IC50 at type 1 InsP3R (InsP3R1) is greater than 5000 nM. For the same molecule, the “Inhibition of Ca2+ release” value at type 1 InsP3R (InsP3R1) (up to 10 μM compound, 250 nM Ins(1,4,5)P3) is “ineffective”.
